Assay results from different studies.
Lines come from different studies, so protocols differ.
Target: High affinity nerve growth factor receptor (NTRK1, Homo sapiens, UniProt P04629)

The inhibition of CCN(CC)CCNC(=O)c1c(C)[nH]c(/C=C2\C(=O)Nc3ccc(F)cc32)c1C is reported as 91% (enzyme activity; inhibitor; 0.3 µM).
With CN(C)C1CCN(CC#Cc2nn(C3CCCC3)c3nc(NCc4ccccc4)ncc23)C1 (stereo not shown) the inhibition was 65% (enzyme activity; inhibitor; FRET; 10 µM).
The inhibition of CN1CCN(CC(=O)Nc2cccc(C(=O)Nc3ccc4[nH]ncc4c3)c2)CC1 is reported as 14.1% (enzyme activity; inhibitor; FRET; 1 µM).
With CNCc1ccc(-c2cc(-c3nc(-c4ccc(S(=O)(=O)C(C)C)cc4)cnc3N)on2)cc1 the inhibition was 13% (enzyme activity; inhibitor; 0.4 µM).
For CNC(=O)c1cc(Oc2ccc(NC(=O)Nc3ccc(Cl)c(C(F)(F)F)c3)cc2)ccn1, the inhibition was 98% (enzyme activity; inhibitor; 10 µM).
O=C(Nc1ccccc1)Nc1cccc(C(=O)Nc2ccc3[nH]ncc3c2)c1 has an inhibition of 33.2% (enzyme activity; inhibitor; FRET; 1 µM).
CNC(=O)c1ccccc1Nc1cc(Nc2ccc(N3CCOCC3)cc2OC)ncc1C(F)(F)F has an inhibition of greater than 50% (enzyme activity; inhibitor; 1 µM).
C=CC(=O)Nc1cc(Nc2nccc(Nc3cc(Cl)c(F)cc3C(C)(C)O)n2)c(OC)cc1N1CC[C@@H](N(C)C)C1 gave an inhibition of 51% (enzyme activity; inhibitor; 1 µM).
With Cc1ccc(Nc2nccc(N(C)c3ccc4c(C)n(C)nc4c3)n2)cc1S(N)(=O)=O the inhibition was 16% (enzyme activity; inhibitor; 0.3 µM).
With COc1cc(C)c(Sc2cnc(NC(=O)c3ccc(N4CCN(CCCCCCCNC(=O)COc5cccc6c5C(=O)N(C5CCC(=O)NC5=O)C6=O)CC4)cc3)s2)cc1C(=O)N1CCN(C(C)=O)CC1 (stereo not shown) the inhibition was greater than 90% (binding; 1 µM).
With O=C(Nc1ccc(C(F)(F)F)cc1)Nc1cccc(C(=O)Nc2ccc3[nH]ncc3c2)c1 the inhibition was 74% (enzyme activity; inhibitor; FRET; 1 µM).
COc1cc2ncnc(Nc3ccc(Oc4ccccc4)c(C)c3C)c2cc1OC gave an inhibition of -1% (enzyme activity; inhibitor; 1 µM).
For O=C(Nc1ccc(C(F)(F)F)cc1)Nc1cccc(C(=O)Nc2ccc3[nH]nc(-c4ccccc4)c3c2)c1, the inhibition was 17% (enzyme activity; inhibitor; FRET; 1 µM).
CN1CC(Oc2cnc(C#N)cc2-c2ccn3nc(NC(=O)C4CC4)cc3c2)C1 has an inhibition of 5% (enzyme activity; inhibitor; 1 µM).
The inhibition of O=C(Nc1ccc2[nH]ncc2c1)c1cccc(NC(=S)Nc2ccc(C(F)(F)F)cc2)c1 is reported as 58% (enzyme activity; inhibitor; FRET; 1 µM).
CCCS(=O)(=O)Nc1ccc(F)c(C(=O)c2c[nH]c3ncc(-c4ccc(Cl)cc4)cc23)c1F has an inhibition of less than 10% (enzyme activity; inhibitor; 1 µM).
